# From ChEMBL document CHEMBL4368880, “Synthesis and biological evaluation of 3-(1,3,4-oxadiazol-2-yl)-1,8-naphthyridin-4(1H)-ones as cisplatin sensitizers” (Medchemcomm, 2018)
# Tested on: L02
# Assay: Cytotoxicity against human LO2 cells assessed as reduction in cell growth at 5 to 10 uM after 24 hrs by MTT assay
# Format: cell-based
# Conditions: l02, 24 h
row,Structure (SMILES),Activity
1,N#Cc1ccc(-c2cnc3[nH]cc(-c4nnc(-c5ccc(Cl)cc5)o4)c(=O)c3c2)cc1,Non-Toxic
2,CS(=O)(=O)c1ccc(-c2cnc3[nH]cc(-c4nnc(-c5ccc(Cl)cc5)o4)c(=O)c3c2)cc1,Non-Toxic
3,CS(=O)(=O)c1ccc(-c2cnc3[nH]cc(-c4nnc(-c5cccnc5)o4)c(=O)c3c2)cc1,Non-Toxic
4,O=c1c(-c2nnc(-c3ccc(F)cc3)o2)c[nH]c2ncc(-c3cccnc3)cc12,Non-Toxic
5,O=c1c(-c2nnc(-c3ccc(Cl)cc3)o2)c[nH]c2ncc(-c3ccccc3)cc12,Non-Toxic
6,O=c1c(-c2nnc(-c3ccc(F)cc3)o2)c[nH]c2ncc(-c3ccncc3)cc12,Non-Toxic

# Tested on: A549
# Assay: Growth inhibition of human A549 cells at 5 uM after 24 hrs by MTT assay relative to control
# Format: functional
# Conditions: A549, 24 h, read-out: GI
# How it was run: (§1)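 Monolayers seeded 24 h before treatment, then exposed to compound, with DMEM or RPMI 1640 plus 10% FBS as growth medium. MTT (5 mg mL–1 stock) incubated 2–4 h at 37 °C, formazan dissolved in DMSO, and absorbance read at 570 nm. Growth inhibition reported as % of control.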
row,Structure (SMILES),inhibition of growth at 5 µM
1,N#Cc1ccc(-c2cnc3[nH]cc(-c4nnc(-c5ccc(Cl)cc5)o4)c(=O)c3c2)cc1,7.6%
2,CS(=O)(=O)c1ccc(-c2cnc3[nH]cc(-c4nnc(-c5ccc(Cl)cc5)o4)c(=O)c3c2)cc1,23.8%
3,O=c1c(-c2nnc(-c3ccc(Cl)cc3)o2)c[nH]c2ncc(-c3ccccc3)cc12,1.44%

# Tested on: HCT-116
# Assay: Growth inhibition of human HCT116 cells at 2.5 uM after 24 hrs by MTT assay relative to control
# Format: functional
# Conditions: HCT-116, 24 h, read-out: GI
# How it was run: as §1
row,Structure (SMILES),inhibition of growth at 2.5 µM
1,N#Cc1ccc(-c2cnc3[nH]cc(-c4nnc(-c5ccc(Cl)cc5)o4)c(=O)c3c2)cc1,13.7%
2,CS(=O)(=O)c1ccc(-c2cnc3[nH]cc(-c4nnc(-c5ccc(Cl)cc5)o4)c(=O)c3c2)cc1,2.06%
3,CS(=O)(=O)c1ccc(-c2cnc3[nH]cc(-c4nnc(-c5cccnc5)o4)c(=O)c3c2)cc1,4.32%
4,O=c1c(-c2nnc(-c3ccc(F)cc3)o2)c[nH]c2ncc(-c3cccnc3)cc12,9.87%
5,O=c1c(-c2nnc(-c3ccc(Cl)cc3)o2)c[nH]c2ncc(-c3ccccc3)cc12,9.81%
6,O=c1c(-c2nnc(-c3ccc(F)cc3)o2)c[nH]c2ncc(-c3ccncc3)cc12,7.54%

# Tested on: MCF7
# Assay: Growth inhibition of human MCF7 cells at 5 uM after 24 hrs by MTT assay relative to control
# Format: functional
# Conditions: MCF7, 24 h, read-out: GI
# How it was run: as §1
row,Structure (SMILES),inhibition of growth at 5 µM
1,N#Cc1ccc(-c2cnc3[nH]cc(-c4nnc(-c5ccc(Cl)cc5)o4)c(=O)c3c2)cc1,4.65%
2,CS(=O)(=O)c1ccc(-c2cnc3[nH]cc(-c4nnc(-c5ccc(Cl)cc5)o4)c(=O)c3c2)cc1,0.86%
3,O=c1c(-c2nnc(-c3ccc(Cl)cc3)o2)c[nH]c2ncc(-c3ccccc3)cc12,11.9%

# Tested on: KB
# Assay: Growth inhibition of human KB cells at 10 uM after 24 hrs by MTT assay relative to control
# Format: functional
# Conditions: read-out: GI
# How it was run: as §1
row,Structure (SMILES),inhibition of growth at 10 µM
1,N#Cc1ccc(-c2cnc3[nH]cc(-c4nnc(-c5ccc(Cl)cc5)o4)c(=O)c3c2)cc1,9.73%
2,CS(=O)(=O)c1ccc(-c2cnc3[nH]cc(-c4nnc(-c5ccc(Cl)cc5)o4)c(=O)c3c2)cc1,9.3%
3,O=c1c(-c2nnc(-c3ccc(Cl)cc3)o2)c[nH]c2ncc(-c3ccccc3)cc12,19.5%

# Tested on: HepG2
# Assay: Growth inhibition of human HepG2 cells at 10 uM after 24 hrs by MTT assay relative to control
# Format: functional
# Conditions: HepG2, 24 h, read-out: GI
# How it was run: as §1
row,Structure (SMILES),inhibition of growth at 10 µM
1,N#Cc1ccc(-c2cnc3[nH]cc(-c4nnc(-c5ccc(Cl)cc5)o4)c(=O)c3c2)cc1,12.7%
2,CS(=O)(=O)c1ccc(-c2cnc3[nH]cc(-c4nnc(-c5ccc(Cl)cc5)o4)c(=O)c3c2)cc1,11.6%
3,O=c1c(-c2nnc(-c3ccc(Cl)cc3)o2)c[nH]c2ncc(-c3ccccc3)cc12,14.9%

# Tested on: HCT-116
# Assay: Growth inhibition of human HCT116 cells at 5 uM after 24 hrs by MTT assay relative to control
# Format: functional
# Conditions: HCT-116, 24 h, read-out: GI
# How it was run: as §1
row,Structure (SMILES),inhibition of growth at 5 µM
1,N#Cc1ccc(-c2cnc3[nH]cc(-c4nnc(-c5ccc(Cl)cc5)o4)c(=O)c3c2)cc1,17.9%
2,CS(=O)(=O)c1ccc(-c2cnc3[nH]cc(-c4nnc(-c5ccc(Cl)cc5)o4)c(=O)c3c2)cc1,16.4%
3,CS(=O)(=O)c1ccc(-c2cnc3[nH]cc(-c4nnc(-c5cccnc5)o4)c(=O)c3c2)cc1,9.26%
4,O=c1c(-c2nnc(-c3ccc(F)cc3)o2)c[nH]c2ncc(-c3cccnc3)cc12,11.1%
5,O=c1c(-c2nnc(-c3ccc(Cl)cc3)o2)c[nH]c2ncc(-c3ccccc3)cc12,12.3%
6,O=c1c(-c2nnc(-c3ccc(F)cc3)o2)c[nH]c2ncc(-c3ccncc3)cc12,10.9%

# Tested on: HepG2
# Assay: Growth inhibition of human HepG2 cells at 5 uM after 24 hrs by MTT assay relative to control
# Format: functional
# Conditions: HepG2, 24 h, read-out: GI
# How it was run: as §1
row,Structure (SMILES),inhibition of growth at 5 µM
1,N#Cc1ccc(-c2cnc3[nH]cc(-c4nnc(-c5ccc(Cl)cc5)o4)c(=O)c3c2)cc1,11.5%
2,CS(=O)(=O)c1ccc(-c2cnc3[nH]cc(-c4nnc(-c5ccc(Cl)cc5)o4)c(=O)c3c2)cc1,11.2%
3,O=c1c(-c2nnc(-c3ccc(Cl)cc3)o2)c[nH]c2ncc(-c3ccccc3)cc12,5.1%

# Tested on: KB
# Assay: Growth inhibition of human KB cells at 5 uM after 24 hrs by MTT assay relative to control
# Format: functional
# Conditions: read-out: GI
# How it was run: as §1
row,Structure (SMILES),inhibition of growth at 5 µM
1,N#Cc1ccc(-c2cnc3[nH]cc(-c4nnc(-c5ccc(Cl)cc5)o4)c(=O)c3c2)cc1,7.35%
2,CS(=O)(=O)c1ccc(-c2cnc3[nH]cc(-c4nnc(-c5ccc(Cl)cc5)o4)c(=O)c3c2)cc1,2.15%
3,O=c1c(-c2nnc(-c3ccc(Cl)cc3)o2)c[nH]c2ncc(-c3ccccc3)cc12,2.15%

# Tested on: A549
# Assay: Growth inhibition of human A549 cells at 10 uM after 24 hrs by MTT assay relative to control
# Format: functional
# Conditions: A549, 24 h, read-out: GI
# How it was run: as §1
row,Structure (SMILES),inhibition of growth at 10 µM
1,N#Cc1ccc(-c2cnc3[nH]cc(-c4nnc(-c5ccc(Cl)cc5)o4)c(=O)c3c2)cc1,12.5%
2,CS(=O)(=O)c1ccc(-c2cnc3[nH]cc(-c4nnc(-c5ccc(Cl)cc5)o4)c(=O)c3c2)cc1,26.8%
3,O=c1c(-c2nnc(-c3ccc(Cl)cc3)o2)c[nH]c2ncc(-c3ccccc3)cc12,9.77%

# Tested on: MCF7
# Assay: Growth inhibition of human MCF7 cells at 10 uM after 24 hrs by MTT assay relative to control
# Format: functional
# Conditions: MCF7, 24 h, read-out: GI
# How it was run: as §1
row,Structure (SMILES),inhibition of growth at 10 µM
1,N#Cc1ccc(-c2cnc3[nH]cc(-c4nnc(-c5ccc(Cl)cc5)o4)c(=O)c3c2)cc1,19.7%
2,CS(=O)(=O)c1ccc(-c2cnc3[nH]cc(-c4nnc(-c5ccc(Cl)cc5)o4)c(=O)c3c2)cc1,13.1%
3,O=c1c(-c2nnc(-c3ccc(Cl)cc3)o2)c[nH]c2ncc(-c3ccccc3)cc12,26.9%

# Tested on: HCT-116
# Assay: Growth inhibition of human HCT116 cells at 10 uM after 24 hrs by MTT assay relative to control
# Format: functional
# Conditions: HCT-116, 24 h, read-out: GI
# How it was run: as §1
row,Structure (SMILES),inhibition of growth at 10 µM
1,N#Cc1ccc(-c2cnc3[nH]cc(-c4nnc(-c5ccc(Cl)cc5)o4)c(=O)c3c2)cc1,18.3%
2,CS(=O)(=O)c1ccc(-c2cnc3[nH]cc(-c4nnc(-c5ccc(Cl)cc5)o4)c(=O)c3c2)cc1,17%
3,CS(=O)(=O)c1ccc(-c2cnc3[nH]cc(-c4nnc(-c5cccnc5)o4)c(=O)c3c2)cc1,14.7%
4,O=c1c(-c2nnc(-c3ccc(F)cc3)o2)c[nH]c2ncc(-c3cccnc3)cc12,19.7%
5,O=c1c(-c2nnc(-c3ccc(Cl)cc3)o2)c[nH]c2ncc(-c3ccccc3)cc12,21.6%
6,O=c1c(-c2nnc(-c3ccc(F)cc3)o2)c[nH]c2ncc(-c3ccncc3)cc12,20.5%

# Tested on: HeLa
# Assay: Growth inhibition of human HeLa cells at 10 uM after 24 hrs by MTT assay relative to control
# Format: functional
# Conditions: read-out: GI
# How it was run: as §1
row,Structure (SMILES),inhibition of growth at 10 µM
1,N#Cc1ccc(-c2cnc3[nH]cc(-c4nnc(-c5ccc(Cl)cc5)o4)c(=O)c3c2)cc1,13.7%
2,CS(=O)(=O)c1ccc(-c2cnc3[nH]cc(-c4nnc(-c5ccc(Cl)cc5)o4)c(=O)c3c2)cc1,1.64%
3,O=c1c(-c2nnc(-c3ccc(Cl)cc3)o2)c[nH]c2ncc(-c3ccccc3)cc12,31.3%

# Tested on: HCT-116
# Assay: Potentiation of cisplatin-induced antiproliferative activity against human HCT116 cells assessed as cell growth inhibition at 2.5 uM preincubated for 24 hrs followed by 2.5 uM cisplatin addition and measured after 48 hrs by MTT assay (reference value: 26.98 +/-2.84%)
# Format: functional
# Conditions: read-out: GI
row,Structure (SMILES),inhibition of growth at 2.5 µM
1,N#Cc1ccc(-c2cnc3[nH]cc(-c4nnc(-c5ccc(Cl)cc5)o4)c(=O)c3c2)cc1,35.4%
2,CS(=O)(=O)c1ccc(-c2cnc3[nH]cc(-c4nnc(-c5ccc(Cl)cc5)o4)c(=O)c3c2)cc1,24.9%
3,CS(=O)(=O)c1ccc(-c2cnc3[nH]cc(-c4nnc(-c5cccnc5)o4)c(=O)c3c2)cc1,28.6%
4,O=c1c(-c2nnc(-c3ccc(F)cc3)o2)c[nH]c2ncc(-c3cccnc3)cc12,20.1%
5,O=c1c(-c2nnc(-c3ccc(Cl)cc3)o2)c[nH]c2ncc(-c3ccccc3)cc12,29.8%
6,O=c1c(-c2nnc(-c3ccc(F)cc3)o2)c[nH]c2ncc(-c3ccncc3)cc12,19.6%

# Tested on: HeLa
# Assay: Growth inhibition of human HeLa cells at 5 uM after 24 hrs by MTT assay relative to control
# Format: functional
# Conditions: read-out: GI
# How it was run: as §1
row,Structure (SMILES),inhibition of growth at 5 µM
1,N#Cc1ccc(-c2cnc3[nH]cc(-c4nnc(-c5ccc(Cl)cc5)o4)c(=O)c3c2)cc1,4.8%
2,CS(=O)(=O)c1ccc(-c2cnc3[nH]cc(-c4nnc(-c5ccc(Cl)cc5)o4)c(=O)c3c2)cc1,1.07%
3,O=c1c(-c2nnc(-c3ccc(Cl)cc3)o2)c[nH]c2ncc(-c3ccccc3)cc12,3.55%
